Assay results: ChEMBL document CHEMBL1151238, “New stilbene derivatives from Calligonum leucocladum” (2004)
Converted amounts (≈) assume the structure as drawn.

Experiments:
Assay type in all cases: functional
[1] = system: Staphylococcus aureus; experiment: Antimicrobial activity against methicillin-resistant Staphylococcus aureus COL after 24 hrs
How it was run: (§1)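 Overnight 37 °C Mueller-Hinton broth cultures of clinical isolates or strain COL were diluted in 0.85% NaCl and spotted by inoculator at about 10⁶ cfu/mL. Plates were held 37 °C for 24 h. MIC was taken as the lowest concentration giving complete growth inhibition.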

[2] = system: Staphylococcus aureus; experiment: Antimicrobial activity against methicillin-resistant Staphylococcus aureus 8 after 24 hrs; how it was run: as §1
[3] = DPPH radical scavenging activity assessed as ratio of absorbance at 20 uM relative to L-cysteine
How it was run: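 Test compound at 20 μM in ethanolic solution, mixed with ethanol, 50 mM MES buffer (pH 5.5) and 0.5 mM DPPH in ethanol. Decrease in absorbance at 517 nm read after 30 min. L-Cysteine served as reference. Value given as the ratio of absorbance between L-cysteine and test compound.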

[4] = system: Staphylococcus aureus; experiment: Antimicrobial activity against methicillin-resistant Staphylococcus aureus 1 after 24 hrs; how it was run: as §1
[5] = system: Staphylococcus aureus; experiment: Antimicrobial activity against methicillin-resistant Staphylococcus aureus 12 after 24 hrs; how it was run: as §1
[6] = system: Staphylococcus aureus; experiment: Antimicrobial activity against methicillin-resistant Staphylococcus aureus 2 after 24 hrs; how it was run: as §1
[7] = system: Staphylococcus aureus; experiment: Antimicrobial activity against methicillin-resistant Staphylococcus aureus 5 after 24 hrs; how it was run: as §1
[8] = system: Staphylococcus aureus; experiment: Antimicrobial activity against methicillin-resistant Staphylococcus aureus 4 after 24 hrs; how it was run: as §1

Row | Structure (SMILES) | MIC [1] | MIC [2] | Ratio [3] | MIC [4] | MIC [5] | MIC [6] | MIC [7] | MIC [8]
1 | O=C(OC[C@H]1O[C@@H](Oc2cc(O)cc(/C=C/c3ccc(O)cc3)c2)[C@H](O)[C@@H](O)[C@@H]1O)c1cc(O)c(O)c(O)c1 | > 250 µg/mL | 125 µg/mL (≈ 230 µM) | 1.3 | 125 µg/mL (≈ 230 µM) | 250 µg/mL (≈ 461 µM) | 125 µg/mL (≈ 230 µM) | > 250 µg/mL | 125 µg/mL (≈ 230 µM)
2 | CC(=O)O[C@@H]1CO[C@@H](Oc2cc(O)cc(/C=C/c3ccc(O)cc3)c2)[C@H](O)[C@H]1O |  |  | 0.2 |  |  |  |  | 
3 | OC[C@H]1O[C@@H](Oc2cc(O)cc(/C=C/c3ccc(O)cc3)c2)[C@H](O)[C@@H](O)[C@@H]1O |  |  | 0.54 |  |  |  |  | 
4 | OC[C@H]1O[C@@H](Oc2cc(O)cc(/C=C/c3ccccc3)c2)[C@H](O)[C@@H](O)[C@@H]1O |  |  | 0.14 |  |  |  |  | 
5 | Oc1ccc(/C=C/c2cc(O)cc(O[C@@H]3OC[C@@H](O)[C@H](O)[C@H]3O)c2)cc1 |  |  | 0.42 |  |  |  |  | 
6 | Cc1onc(-c2ccccc2)c1C(=O)N[C@@H]1C(=O)N2[C@@H]1SC(C)(C)[C@@H]2C(=O)O [OXACILLIN] | 512 µg/mL (≈ 1280 µM) | 256 µg/mL (≈ 638 µM) |  | 512 µg/mL (≈ 1280 µM) | 512 µg/mL (≈ 1280 µM) | 256 µg/mL (≈ 638 µM) | 256 µg/mL (≈ 638 µM) | 256 µg/mL (≈ 638 µM)
7 | Oc1cc(O)cc(/C=C/c2ccccc2)c1 [PINOSYLVIN] | 125 µg/mL (≈ 589 µM) | > 250 µg/mL | 0.52 | > 250 µg/mL | > 250 µg/mL | > 250 µg/mL | 125 µg/mL (≈ 589 µM) | > 250 µg/mL
8 | Oc1ccc(/C=C/c2cc(O)cc(O)c2)cc1 [RESVERATROL] | > 250 µg/mL | > 250 µg/mL | 1.77 | > 250 µg/mL | > 250 µg/mL | > 250 µg/mL | > 250 µg/mL | > 250 µg/mL
